CR mimetic SO – caloric restriction mimetics inhibiting age-related superoxide in yeast; S. cerevisiae aged cells, superoxide DHE fluorescence; stronger effect = lower value; superoxide response (% of plate mean), % at 10 µM; 0.18% of 330,000 active; AID 2690;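 active = superoxide response under a set limit, about three screen SD below normal, cut at about 65% in these data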;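 also: yeast aged for seven days with compound at 30 °C before DHE staining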
TRPC6 activator – mouse TRPC6 channel activation. Q61143. HEK293-TRPC6 membrane potential dye fluorescence; stronger effect = higher value. B-score at 10 µM. 0.13% of 310,000 active. AID 2550;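 active = B-score of the integrated fluorescence ratio above library mean plus 3 SD, and starting fluorescence ratio within library mean plus 5 SD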;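 also: higher score means more depolarization so channel activation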
Target sequence (Q61143 whole entry, looked up): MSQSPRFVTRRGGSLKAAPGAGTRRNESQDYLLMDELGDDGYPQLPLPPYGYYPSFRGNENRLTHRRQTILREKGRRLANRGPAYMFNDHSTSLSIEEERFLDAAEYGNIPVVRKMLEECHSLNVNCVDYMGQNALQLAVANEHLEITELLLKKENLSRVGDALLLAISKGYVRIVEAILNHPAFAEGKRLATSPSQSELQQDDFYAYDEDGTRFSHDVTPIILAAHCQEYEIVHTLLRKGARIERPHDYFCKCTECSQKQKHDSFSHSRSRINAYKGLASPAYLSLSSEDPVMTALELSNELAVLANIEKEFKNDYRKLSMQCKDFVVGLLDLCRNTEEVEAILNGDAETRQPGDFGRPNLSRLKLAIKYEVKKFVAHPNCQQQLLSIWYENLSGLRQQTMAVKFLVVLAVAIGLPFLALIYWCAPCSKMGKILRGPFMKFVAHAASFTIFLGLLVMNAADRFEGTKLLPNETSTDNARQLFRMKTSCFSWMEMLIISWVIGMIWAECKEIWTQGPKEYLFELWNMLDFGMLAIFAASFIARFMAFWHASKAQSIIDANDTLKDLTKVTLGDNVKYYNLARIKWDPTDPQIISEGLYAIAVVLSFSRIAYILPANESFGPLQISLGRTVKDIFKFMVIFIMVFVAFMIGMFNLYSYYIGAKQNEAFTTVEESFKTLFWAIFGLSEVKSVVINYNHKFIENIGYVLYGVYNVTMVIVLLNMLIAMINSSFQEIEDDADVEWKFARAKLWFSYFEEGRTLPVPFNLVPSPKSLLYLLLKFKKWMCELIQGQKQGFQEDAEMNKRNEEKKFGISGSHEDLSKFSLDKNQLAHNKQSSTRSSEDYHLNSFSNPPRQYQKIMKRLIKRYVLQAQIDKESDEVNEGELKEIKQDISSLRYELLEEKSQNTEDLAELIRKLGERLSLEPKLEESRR
TRPC4 potent – allosterically enhances the mouse TRPC4 cation channel; AID 2227; Q9QUQ5; HEK293 TRPC4beta/mu-opioid, DAMGO EC20, Fluo-4 Ca2+ flux; stronger effect = higher value; B-score at 10 µM; 0.42% of 310,000 active;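 active = B-score of calcium response area above 5 SD of library B-scores, with initial fluorescence ratio within 5 SD of library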
TRPC6 inhibitor – mouse TRPC6 channel inhibition; HEK293-TRPC6, membrane potential dye, ACh-evoked depolarization; stronger effect = lower value; B-score at 10 µM; 1.1% of 310,000 active;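 active = B-score under library mean minus 3 SD, initial fluorescence not abnormally high, positive integrated signal ratio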;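 also: B-score derived from integrated fluorescence ratio over the kinetic read; more negative B-score means stronger inhibition of depolarization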
TRPC4 agonist – opens the mouse TRPC4 cation channel; Q9QUQ5; HEK293 TRPC4beta/mu-opioid, Fluo4 calcium fluorescence; stronger effect = higher value; B-score at 10 µM; 0.49% of 310,000 active; AID 2237;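 active = B-score above 5 SD of library B-scores, and initial fluorescence ratio not above library mean plus 5 SD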;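 also: positive B-score marks a calcium rise read as TRPC4 activation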
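Technique: kinetic Fluo4 calcium fluorescence; Test system: TRPC4beta and mu-opioid receptor HEK293 stable cells; Measure: B-scored integrated calcium fluorescence ratio; Benchmarks: low control buffer alone, high control maximal DAMGO; Schedule: 45 min room-temperature Fluo4 loading, 110 s read.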
TRPC4 block – inhibitors of mouse TRPC4 channel. Q9QUQ5. HEK293 TRPC4beta/mu-opioid, DAMGO-evoked Fluo4 calcium flux; stronger effect = lower value. B-score at 10 µM. 0.39% of 300,000 active. AID 2247;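 active = B-score over 3 SD under the library average, no early fluorescence shift, positive overall ratio signal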
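Material: HEK293 cells with stable TRPC4beta plus mu-opioid receptor expression / Probe or stimulus: DAMGO in two steps, submaximal then maximal / Compound: single concentration per test compound / Technique: kinetic Fluo4 fluorescence imaging of calcium influx / Read-out: per-well B score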
TRPC4 spec 2 – second selectivity test of TRPC6 inhibitors: effect on mouse TRPC4 | shares compounds with TRPC6 inhibitor | HEK293 TRPC4/MOR, membrane potential dye fluorescence; channel activated by saturating DAMGO dose | inhibition, % at 10 µM | 42% of 920 active;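 active = compounds whose fluorescence signal differed from control wells by over 3 SD, either direction, in both duplicate plates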
TRPC4 spec – selectivity of TRPC6 inhibitors: effect on mouse TRPC4. shares compounds with TRPC6 inhibitor. HEK293 TRPC4/mu-opioid, membrane potential fluorescence. activity change, negative = inhibition, % at 10 µM. 61% of 920 active. AID 2777;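 active = rise or fall in signal beyond 3 SD of buffer-only wells in both replicate plates, either sign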;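 also: integrated kinetic ratio of fluorescence range over baseline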
HEK293 MPD ctr 2-1 – parental HEK293 nonspecific activity of TRPC6 inhibitors, second screen | shares compounds with TRPC6 inhibitor | parental HEK293 membrane potential dye fluorescence; maximal acetylcholine challenge after compound addition | signal change vs control, % at 10 µM | 31% of 920 active;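 active = membrane potential signal moving either way by over 3 SD of the maximum-effect control, in both duplicate plates, meaning non-specific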
HEK293 MPD ctr-1 – parental HEK293 nonspecific activity of TRPC6 inhibitors. 60% of 920 active. parental HEK293 membrane potential dye fluorescence. membrane potential signal change, % at 10 µM. shares compounds with TRPC6 inhibitor;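 active = membrane potential signal shifting up or down by more than 3 SD of buffer-only wells, on both duplicate plates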
HEK293 MPD ctr-2 – checks TRPC6 modulator effects in parental HEK293 cells; membrane potential dye fluorescence; membrane potential signal change, % at 10 µM; shares compounds with TRPC6 inhibitor; 51% of 2,400 active;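 active = membrane potential signal moves up or down beyond 5 SD from buffer-only wells, on both duplicate plates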
HEK293 MPD ctr 2-2 – parental HEK293 nonspecific activity of TRPC6 modulators, second screen | membrane potential dye fluorescence; after compound, maximal acetylcholine stimulation | inhibition, % at 10 µM | AID 488926 | 14% of 2,400 active | shares compounds with TRPC6 inhibitor;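 active = membrane potential signal drops by more than 5 SD from the mean control signal, in both duplicate plates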
TRPC4 ctr mod – selectivity of TRPC6 modulators against mouse TRPC4; shares compounds with TRPC6 inhibitor; HEK293 TRPC4/mu-opioid, membrane potential fluorescence; percent change from control (negative = decrease, positive = increase), % at 10 µM; 69% of 2,400 active; AID 488927;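 active = membrane potential signal moved up or down beyond 5 SD of buffer control wells, in both duplicate plates, actives on both sides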
TRPC4/MOR inh 2 – mouse TRPC4 off-target activity of TRPC6 modulators, second screen. shares compounds with TRPC6 inhibitor. HEK293 TRPC4/mu-opioid, membrane potential dye fluorescence; stimulated with maximal-effect DAMGO. inhibition, % at 10 µM. 55% of 2,400 active. AID 488928;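 active = drop in membrane potential signal beyond 5 SD of the control wells in both duplicate plates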;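 also: TRPC4 counter screen for TRPC6 hits run under conditions tuned for TRPC6 not TRPC4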
TRPC6 block conf – mouse TRPC6 inhibitor confirmation. HEK293-TRPC6, membrane potential dye, ACh-evoked depolarization. 43% of 3,300 active. AID 488960. shares compounds with TRPC6 inhibitor. inhibition, % at 10 µM;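 active = fluorescence ratio falls more than 5 SD below the full-stimulation control mean, in both duplicate runs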;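 also: integrated fluorescence ratio of peak minus minimum over baseline after agonist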
TRPC6 act conf – confirmation of mouse TRPC6 activators; HEK293-TRPC6 membrane potential dye fluorescence, FDSS; activation, % at 10 µM; 11% of 2,800 active; AID 488961; shares compounds with TRPC6 inhibitor;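 active = ratio signal rise beyond 5 SD above unstimulated control wells' mean, seen in both duplicate runs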
Numbers stand for hits; i = inactive; nt = no result given. Most compounds without a hit are left out; they make up all but 2.3% or so of the library.

SMILES | CR mimetic SO | TRPC6 activator | TRPC4 potent | TRPC6 inhibitor | TRPC4 agonist | TRPC4 block | HEK293 MPD ctr-2 | HEK293 MPD ctr 2-2 | TRPC4 ctr mod | TRPC4/MOR inh 2 | TRPC6 block conf | TRPC6 act conf | others
C/C(=N\NC(N)=S)c1cc(-c2ccccc2)c(-c2ccccc2)s1 | i | i | i | i | i | i | nt | nt | nt | nt | nt | nt
COC(=O)c1ccc2c(=O)n(CC3CCCO3)c(SCC(=O)NCCc3ccc(S(N)(=O)=O)cc3)nc2c1 (stereo not given) | i | i | i | i | i | i | nt | nt | nt | nt | nt | nt
CCOC(=O)CC(=O)CSc1ccc2nnc(-c3ccc(F)cc3)n2n1 | i | i | i | i | i | i | nt | nt | nt | nt | nt | nt
CN1CCN(c2ccc(NC(=O)c3ccc(Oc4ccccc4)cc3)cc2)CC1 | i | i | i | -6.2 | i | i | i | i | i | 58% | 48% | i
CCOC(=O)c1ccc(NC(=O)NCc2ccncc2)cc1 | i | i | i | -5.5 | i | i | i | i | i | i | i | nt
CC12CCC(C(=O)Nc3c(Cl)cccc3Cl)(C(Br)C1=O)C2(C)C (stereo not given) | i | i | i | -6.2 | i | i | i | i | i | i | i | i
CCC[n+]1c2ccccc2cc2ccccc21 | i | i | i | -11.9 | i | i | -175.5% | 84.5% | -91.0% | 65.5% | 67.5% | i
O=C1c2ccccc2C(=O)c2c(Nc3ccc(CCO)cc3)ccc(O)c21 | i | i | i | -5.2 | i | i | i | i | -9.0% | 42% | i | i
Cn1c(-c2ccc3c(c2)OCO3)cnc1NCc1ccccc1Cl | i | i | i | -5.28 | i | i | i | i | i | 68.5% | i | i
Cc1c(O)c(CN2CCCC2)cc2c3c(c(=O)oc12)CCC3 | i | i | i | -5 | i | i | -254% | i | -46% | i | i | i
CCN(CC)c1ccc(Nc2nc(N3CCOCC3)c3ccccc3n2)cc1 | i | i | i | -5.2 | i | i | -143% | i | -32% | 56% | i | i
CCCCCCCCOC(=O)c1nc(Cl)c(Cl)c(N)c1Cl | i | i | i | i | i | i | nt | nt | nt | nt | nt | nt
COc1ccc(-c2ccc(=O)n(Cc3ccccc3)n2)cc1 | i | i | i | i | i | i | nt | nt | nt | nt | nt | nt
O=C(CNC(=O)c1ccc(Cl)cc1)c1ccccc1 | i | i | i | i | i | i | nt | nt | nt | nt | nt | nt
